# From ChEMBL document CHEMBL3826943, “Design, synthesis and evaluation of 6-aryl-indenoisoquinolone derivatives dual targeting ERα and VEGFR-2 as anti-breast cancer agents” (Eur J Med Chem, 2016)
# Tested on: HUVEC
# Assay: Antiangiogenic activity in HUVEC assessed as inhibition of cell proliferation incubated for 48 hrs by MTT assay
# Format: functional, cell-based
# Settings: Homo sapiens; call rule not given here
# Procedure, shortened: (§1)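 Cells kept in RPMI1640 with 10% FBS, penicillin/streptomycin, 37 °C, 5% CO2. Seeded at 1×10^5/mL, allowed 24 h, then exposed to compound at 1×10^-4, 1×10^-5, 1×10^-6 and 1×10^-7 mol/L for 48 h; controls got medium with 1% DMSO. MTT added for 4 h in the dark, formazan dissolved in DMSO, absorbance at 490 nm used for IC50.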
row,SMILES,IC50
1,O=C1c2cc(O)ccc2-c2c1c1ccc(O)cc1c(=O)n2-c1ccc(OCCN2CCCCC2)cc1,1.3 µM
2,COc1ccc2c(c1)C(=O)c1c-2n(-c2ccc(OCCN3CCCCC3)cc2)c(=O)c2cc(OC)ccc12,> 100 µM
3,COc1ccc2c(c1)C(=O)c1c-2n(-c2ccc(OCCN3CCN(C)CC3)cc2)c(=O)c2cc(OC)ccc12,12 µM
4,COc1ccc2c(c1)C(=O)c1c-2n(-c2ccc(OCCN(C)C)cc2)c(=O)c2cc(OC)ccc12,35.6 µM
5,COc1ccc2c(c1)C(=O)c1c-2n(-c2ccc(OCCN3CCCC3)cc2)c(=O)c2cc(OC)ccc12,> 100 µM

# Tested on: MDA-MB-231
# Assay: Antiproliferative activity against human MDA-MB-231 cells incubated for 48 hrs by MTT assay
# Format: functional, cell-based
# Settings: MDA-MB-231, 48 h
# Procedure, shortened: as §1
row,SMILES,IC50
1,COc1ccc2c(c1)C(=O)c1c-2n(-c2ccc(OCCN3CCCCC3)cc2)c(=O)c2cc(OC)ccc12,2.8 µM
2,COc1ccc2c(c1)C(=O)c1c-2n(-c2ccc(OCCN3CCN(C)CC3)cc2)c(=O)c2cc(OC)ccc12,> 100 µM
3,COc1ccc2c(c1)C(=O)c1c-2n(-c2ccc(OCCN(C)C)cc2)c(=O)c2cc(OC)ccc12,1.1 µM

# Stronger by IC50, values ahead:
row,IC50,SMILES
1,0.8 µM,O=C1c2cc(O)ccc2-c2c1c1ccc(O)cc1c(=O)n2-c1ccc(OCCN2CCCCC2)cc1
2,0.7 µM,COc1ccc2c(c1)C(=O)c1c-2n(-c2ccc(OCCN3CCCC3)cc2)c(=O)c2cc(OC)ccc12

# Target: T1, Estrogen receptor (Homo sapiens, UniProt P03372)
# T1 sequence (P03372 whole entry): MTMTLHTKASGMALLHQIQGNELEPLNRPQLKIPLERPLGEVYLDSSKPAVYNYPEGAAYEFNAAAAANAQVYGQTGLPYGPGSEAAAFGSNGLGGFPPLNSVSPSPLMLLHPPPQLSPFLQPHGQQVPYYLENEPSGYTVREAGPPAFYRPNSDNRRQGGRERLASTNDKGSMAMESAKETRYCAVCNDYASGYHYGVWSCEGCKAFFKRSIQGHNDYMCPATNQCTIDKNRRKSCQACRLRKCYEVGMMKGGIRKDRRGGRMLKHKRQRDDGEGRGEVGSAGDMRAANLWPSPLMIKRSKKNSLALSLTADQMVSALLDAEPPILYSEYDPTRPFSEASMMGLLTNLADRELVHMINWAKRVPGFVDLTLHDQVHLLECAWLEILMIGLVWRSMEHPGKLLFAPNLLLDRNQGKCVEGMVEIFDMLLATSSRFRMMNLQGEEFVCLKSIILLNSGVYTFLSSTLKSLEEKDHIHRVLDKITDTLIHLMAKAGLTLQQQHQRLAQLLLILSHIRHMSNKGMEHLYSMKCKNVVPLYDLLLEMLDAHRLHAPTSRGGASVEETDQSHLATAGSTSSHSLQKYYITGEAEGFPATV
# Assay: Displacement of fluorescein-labeled estrogen ligand from recombinant ER-alpha (unknown origin) incubated for 2 hrs by fluorescence polarization assay
# Settings: not given
row,SMILES,IC50
1,COc1ccc2c(c1)C(=O)c1c-2n(-c2ccc(OCCN3CCCCC3)cc2)c(=O)c2cc(OC)ccc12,24.9 µM
2,COc1ccc2c(c1)C(=O)c1c-2n(-c2ccc(OCCN3CCN(C)CC3)cc2)c(=O)c2cc(OC)ccc12,23.3 µM
3,COc1ccc2c(c1)C(=O)c1c-2n(-c2ccc(OCCN(C)C)cc2)c(=O)c2cc(OC)ccc12,24.4 µM

# The next lines start with the values.
row,IC50,SMILES
1,3.4 µM,O=C1c2cc(O)ccc2-c2c1c1ccc(O)cc1c(=O)n2-c1ccc(OCCN2CCCCC2)cc1
2,17.7 µM,COc1ccc2c(c1)C(=O)c1c-2n(-c2ccc(OCCN3CCCC3)cc2)c(=O)c2cc(OC)ccc12

# Tested on: Ishikawa
# Assay: Antiproliferative activity against human Ishikawa cells incubated for 48 hrs by MTT assay
# Format: functional, cell-based
# Settings: not given
# Procedure, shortened: as §1
row,SMILES,IC50
1,O=C1c2cc(O)ccc2-c2c1c1ccc(O)cc1c(=O)n2-c1ccc(OCCN2CCCCC2)cc1,4.3 µM
2,COc1ccc2c(c1)C(=O)c1c-2n(-c2ccc(OCCN3CCCCC3)cc2)c(=O)c2cc(OC)ccc12,9.6 µM
3,COc1ccc2c(c1)C(=O)c1c-2n(-c2ccc(OCCN3CCN(C)CC3)cc2)c(=O)c2cc(OC)ccc12,10.9 µM
4,COc1ccc2c(c1)C(=O)c1c-2n(-c2ccc(OCCN(C)C)cc2)c(=O)c2cc(OC)ccc12,10.6 µM
5,COc1ccc2c(c1)C(=O)c1c-2n(-c2ccc(OCCN3CCCC3)cc2)c(=O)c2cc(OC)ccc12,8.7 µM

# Tested on: MCF7
# Assay: Antiproliferative activity against human MCF7 cells incubated for 48 hrs by MTT assay
# Format: functional, cell-based
# Settings: MCF7, 48 h
# Procedure, shortened: as §1
row,SMILES,IC50
1,COc1ccc2c(c1)C(=O)c1c-2n(-c2ccc(OCCN3CCCCC3)cc2)c(=O)c2cc(OC)ccc12,0.3 µM
2,COc1ccc2c(c1)C(=O)c1c-2n(-c2ccc(OCCN3CCN(C)CC3)cc2)c(=O)c2cc(OC)ccc12,1.1 µM
3,COc1ccc2c(c1)C(=O)c1c-2n(-c2ccc(OCCN(C)C)cc2)c(=O)c2cc(OC)ccc12,1.1 µM

# Next, values leading:
row,IC50,SMILES
1,1.1 µM,O=C1c2cc(O)ccc2-c2c1c1ccc(O)cc1c(=O)n2-c1ccc(OCCN2CCCCC2)cc1
2,0.7 µM,COc1ccc2c(c1)C(=O)c1c-2n(-c2ccc(OCCN3CCCC3)cc2)c(=O)c2cc(OC)ccc12

# Target: Vascular endothelial growth factor receptor 2 (Homo sapiens, UniProt P35968)
# Sequence (P35968 whole entry): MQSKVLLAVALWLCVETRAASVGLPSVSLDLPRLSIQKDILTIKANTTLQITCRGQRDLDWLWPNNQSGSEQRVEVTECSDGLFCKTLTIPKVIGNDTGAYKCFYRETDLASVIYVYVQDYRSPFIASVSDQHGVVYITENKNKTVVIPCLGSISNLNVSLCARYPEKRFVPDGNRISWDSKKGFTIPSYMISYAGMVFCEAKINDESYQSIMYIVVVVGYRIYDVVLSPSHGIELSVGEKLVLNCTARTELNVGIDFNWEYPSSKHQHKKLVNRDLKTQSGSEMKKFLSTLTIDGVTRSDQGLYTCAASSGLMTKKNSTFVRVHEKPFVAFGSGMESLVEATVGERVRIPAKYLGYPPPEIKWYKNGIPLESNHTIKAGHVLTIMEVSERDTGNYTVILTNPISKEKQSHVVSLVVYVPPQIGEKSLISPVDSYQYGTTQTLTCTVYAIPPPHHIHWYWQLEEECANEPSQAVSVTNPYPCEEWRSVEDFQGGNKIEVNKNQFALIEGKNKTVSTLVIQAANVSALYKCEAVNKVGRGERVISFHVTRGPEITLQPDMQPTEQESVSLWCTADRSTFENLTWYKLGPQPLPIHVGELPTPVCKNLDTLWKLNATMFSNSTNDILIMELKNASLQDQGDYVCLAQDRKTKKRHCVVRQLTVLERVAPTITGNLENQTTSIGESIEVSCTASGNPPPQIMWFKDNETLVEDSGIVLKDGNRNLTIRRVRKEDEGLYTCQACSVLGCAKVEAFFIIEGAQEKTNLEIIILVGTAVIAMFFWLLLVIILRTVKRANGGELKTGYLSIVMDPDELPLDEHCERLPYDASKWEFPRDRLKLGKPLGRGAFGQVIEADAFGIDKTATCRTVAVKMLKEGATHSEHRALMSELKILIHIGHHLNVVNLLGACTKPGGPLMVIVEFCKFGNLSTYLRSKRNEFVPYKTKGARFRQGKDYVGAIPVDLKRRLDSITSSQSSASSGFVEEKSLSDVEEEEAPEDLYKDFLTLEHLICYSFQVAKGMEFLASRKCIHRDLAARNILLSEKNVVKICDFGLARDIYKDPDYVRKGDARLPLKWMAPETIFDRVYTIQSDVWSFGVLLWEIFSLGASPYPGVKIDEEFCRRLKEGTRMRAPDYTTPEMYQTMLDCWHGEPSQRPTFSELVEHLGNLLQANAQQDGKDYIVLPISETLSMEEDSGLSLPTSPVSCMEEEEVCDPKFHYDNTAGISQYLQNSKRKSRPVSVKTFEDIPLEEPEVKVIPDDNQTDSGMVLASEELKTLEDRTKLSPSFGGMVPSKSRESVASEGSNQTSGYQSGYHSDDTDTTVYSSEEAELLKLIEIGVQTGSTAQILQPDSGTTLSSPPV
# Settings: not given
row,IC50,SMILES
1,Not Active,COc1ccc2c(c1)C(=O)c1c-2n(-c2ccc(OCCN3CCCCC3)cc2)c(=O)c2cc(OC)ccc12
2,Not Active,COc1ccc2c(c1)C(=O)c1c-2n(-c2ccc(OCCN3CCN(C)CC3)cc2)c(=O)c2cc(OC)ccc12
3,Not Active,COc1ccc2c(c1)C(=O)c1c-2n(-c2ccc(OCCN3CCCC3)cc2)c(=O)c2cc(OC)ccc12

# Same assay, conditions: read-out: IC50
row,IC50,SMILES
1,0.25 µM,O=C1c2cc(O)ccc2-c2c1c1ccc(O)cc1c(=O)n2-c1ccc(OCCN2CCCCC2)cc1
2,3.9 µM,COc1ccc2c(c1)C(=O)c1c-2n(-c2ccc(OCCN(C)C)cc2)c(=O)c2cc(OC)ccc12
